Laboratory results as given in ChEMBL document CHEMBL3769403, “Carbonic anhydrase activators: Activation of the β-carbonic anhydrase from Malassezia globosa with amines and amino acids” (Bioorg Med Chem Lett, 2016).

How the values were obtained:
Malassezia globosa [1] = assay: Activation of Malassezia globosa beta-carbonic anhydrase incubated for 15 mins prior to testing by stopped flow CO2 hydrase method
Method in brief: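 Recombinant M. globosa β-CA (12.1 nM in assay; enzymes 10-14 nM) preincubated with activator 15 min at room temperature. CO2 hydration followed 10 s at 25 °C by stopped-flow, phenol red 0.2 mM at 557 nm, 20 mM Tris pH 8.3, 20 mM NaClO4; CO2 0.17-17 mM. Initial velocities from the first 5-10% of at least six traces, uncatalyzed rate subtracted; KA from the competitive steady-state equation; mean of 3 assays.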

Malassezia globosa [2] = settings: 10 uM

Row | SMILES | KA (Malassezia globosa [1]) [µM] | kcat (Malassezia globosa [2]) [×10⁵ /s]
1 | N[C@@H](Cc1ccccc1)C(=O)O | 34.1 | 
2 | N[C@@H](Cc1ccc(O)c(O)c1)C(=O)O | 8.31 | 
3 | NCCc1ccc(O)c(O)c1 | 9.43 | 
4 | N[C@@H](Cc1c[nH]cn1)C(=O)O | 29.3 | 
5 | NCCc1ccccn1 | 7.3 | 
6 | N[C@@H](Cc1ccc(O)cc1)C(=O)O | 15.7 | 
7 | NCCc1c[nH]c2ccc(O)cc12 | 14.2 | 
8 | NCCc1c[nH]cn1 | 10.9 | 18.5
9 | N[C@H](Cc1c[nH]cn1)C(=O)O | 18.1 | 
10 | N[C@H](Cc1ccc(O)c(O)c1)C(=O)O | 13.7 | 
11 | N[C@@H](Cc1c[nH]c2ccccc12)C(=O)O | 10.1 | 
12 | CNC[C@H](O)c1ccc(O)c(O)c1 | 0.72 | 
13 | N[C@H](Cc1ccccc1)C(=O)O | 10.7 | 
14 | N[C@H](Cc1ccc(O)cc1)C(=O)O | 25.1 | 
15 | N[C@H](Cc1c[nH]c2ccccc12)C(=O)O | 12.5 | 
16 | NCc1ccccn1 | 6.12 | 
17 | NCCN1CCOCC1 | 5.82 | 
18 | Nc1ccc(C[C@H](N)C(=O)O)cc1 | 13.4 | 
19 | NCCN1CCNCC1 | 0.81 | 
